Source: BindingDB's records for doi:10.1021/acs.jmedchem.0c01922 (University of Toronto Mississauga, 2021)

Molecular target: T1, Histone deacetylase 11 (Homo sapiens, UniProt Q96DB2)
T1 sequence (Q96DB2 whole entry): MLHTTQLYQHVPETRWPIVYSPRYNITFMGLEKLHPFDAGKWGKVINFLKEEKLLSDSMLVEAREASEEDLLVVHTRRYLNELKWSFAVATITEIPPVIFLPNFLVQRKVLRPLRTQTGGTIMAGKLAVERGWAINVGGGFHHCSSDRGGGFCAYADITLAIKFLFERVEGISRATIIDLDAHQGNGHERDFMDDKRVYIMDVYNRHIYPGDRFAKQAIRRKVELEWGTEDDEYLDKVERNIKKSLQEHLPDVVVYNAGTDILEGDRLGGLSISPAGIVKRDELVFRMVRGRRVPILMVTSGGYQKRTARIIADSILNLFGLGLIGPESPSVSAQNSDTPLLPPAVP
Assay: Inhibition of full length human HDAC11 using FAM-labeled acetylated peptide as substrate by electrophoretic mobility shift assay
Method in brief: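 Full-length human HDAC isoform enzymatic assay by electrophoretic mobility shift, using a FAM-labelled acetylated peptide substrate. […] Values are the mean of duplicate experiments with 95% confidence intervals.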

`O=C(NO)c1ccc(CN(Cc2cccnc2)S(=O)(=O)c2cc(F)c(F)c(F)c2F)cc1` gave an IC50 greater than 1000 nM.
